Key:
Plasmodium falciparum [1] = experiment: Antiplasmodial activity against chloroquine-resistant Plasmodium falciparum Dd2 after 72 hrs by malaria SYBR Green I-based fluorescence assay; format: functional, organism-based; conditions: Dd2, 72 h
Method in brief: (§1)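 Parasites kept continuously in O+ human erythrocytes with 10% human serum under 7% CO2/5% O2/88% N2. Test compounds from 100 mM DMSO stocks, serially diluted in culture medium, added in quadruplicate to asynchronous cultures at 0.2% parasitemia, 2% hematocrit. Incubated 72 h, 37 C. Lysis buffer with SYBR Green I added, 1 h 37 C dark. Fluorescence read at ex 497/em 520 nm. IC50 from nonlinear logistic dose-response regression.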

Plasmodium falciparum [2] = experiment: Antiplasmodial activity against chloroquine-susceptible Plasmodium falciparum 3D7 after 72 hrs by malaria SYBR Green I-based fluorescence assay; format: functional, organism-based; conditions: 3D7, 72 h; method in brief: as §1
[3] = Cytotoxicity against african green monkey Vero cells at 166.67 uM after 72 hrs by MTT assay; format: cell-based; conditions: chlorocebus sabaeus, read-out: INH
[4] = Cytotoxicity against african green monkey Vero cells at 55.56 uM after 72 hrs by MTT assay; format: cell-based; conditions: chlorocebus sabaeus, read-out: INH
[5] = Cytotoxicity against african green monkey Vero cells at 6.17 uM after 72 hrs by MTT assay; format: cell-based; conditions: chlorocebus sabaeus, read-out: INH
[6] = Cytotoxicity against african green monkey Vero cells at 18.52 uM after 72 hrs by MTT assay; format: cell-based; conditions: chlorocebus sabaeus, read-out: INH

Compound	IC50 (Plasmodium falciparum [1]) [µM]	IC50 (Plasmodium falciparum [2]) [µM]	cytotoxicity at 72 h, 166.67 µM [3] [%]	cytotoxicity at 72 h, 55.56 µM [4] [%]	cytotoxicity at 72 h, 6.17 µM [5] [%]	cytotoxicity at 72 h, 18.52 µM [6] [%]
C[C@@H]1CC[C@H]2[C@@H](C)C(=O)O[C@@H]3O[C@@]4(C)CC[C@@H]1[C@]32OO4 [ARTEMISININ]	0.0135	0.0125				
COc1cc(O)c2c(c1)[C@@H]1O[C@H]([C@H](O)/C=C/C[C@H](C)OC2=O)[C@@H](O)C[C@H]1O [PAECILOMYCIN B]	> 50	3.8	46.3	5.6	0	0
COc1cc(O)c2c(c1)/C=C/C[C@H](O)[C@H](O)[C@@H](O)CCC[C@H](C)OC2=O [PAECILOMYCIN E]	8.8	0.02	50.2	23.5	0	3.4
COc1cc(O)c2c(c1)/C=C/C[C@H](O)[C@H](O)[C@H](O)CCC[C@H](C)OC2=O [PAECILOMYCIN F]	1.7	1.1	58.5	25.7	2.3	10.4
C[C@H]1C/C=C/[C@@H](O)[C@@H](O)CC/C=C/c2cc(O)cc(O)c2C(=O)O1 [AIGIALOMYCIN D]	10.5	3.1	56.3	30.2	3.4	12.5
COc1cc(O)c2c(c1)[C@@H]([C@H](O)C[C@H](O)[C@H](O)[C@@H](O)/C=C/C[C@H](C)O)OC2=O [PAECILOMYCIN C]	> 50	> 50				
COc1cc(O)c2c(c1)[C@@H]([C@H](O)C[C@H](O)[C@H](O)[C@H](O)/C=C/C[C@H](C)O)OC2=O [PAECILOMYCIN D]	> 50	> 50				
COc1cc(O)c2c(c1)[C@@H]1O[C@@H]1C[C@H](O)[C@H](O)[C@@H](O)/C=C/C[C@H](C)OC2=O [AIGIALOMYCIN B]	13.5	0.65	30.2	2.3	0	0
COc1cc(O)c2c(c1)/C=C/C[C@H](O)[C@H](O)[C@@H](O)/C=C/C[C@H](C)OC2=O [ZEAENOL]	> 50	> 50				
COc1cc(O)c2c(c1)[C@@H]1O[C@@H]1C[C@H](O)[C@H](O)[C@H](O)/C=C/C[C@H](C)OC2=O [PAECILOMYCIN A]	> 50	0.78	29.6	0	0	0
COc1cc(O)c2c(c1)[C@@H](O)[C@H](C[C@H](O)[C@H](O)[C@@H](O)/C=C/C[C@H](C)O)OC2=O [AIGIALOMYCIN F]	> 50	0.0109	43.2	20.3	2.3	15.6

Reference: ChEMBL document CHEMBL1157804, “beta-Resorcylic acid lactones from a Paecilomyces fungus” (J Nat Prod, 2010)
